Source: ChEMBL document CHEMBL5357047, “The development of thymol-isatin hybrids as broad-spectrum antibacterial agents with potent anti-MRSA activity” (RSC Med Chem, 2024)
Converted amounts (≈) assume the structure as drawn. The source made the active and inactive calls. The rule behind the calls is not given here.

Experiments:
[1] = tested on: Staphylococcus aureus; experiment: Antibacterial activity against Staphylococcus aureus MTCC 740 assessed as inhibition of bacterial growth at 50 uM measured after 48 hrs by agar well diffusion method; assay type: functional; settings: read-out: IZ
[2] = tested on: Staphylococcus aureus; experiment: Antibacterial activity against clinically isolated Staphylococcus aureus RBRJ010 assessed as inhibition of bacterial growth at 50 uM measured after 48 hrs by agar well diffusion method; assay type: functional; settings: read-out: IZ
[3] = tested on: Staphylococcus epidermidis; experiment: Antibacterial activity against Staphylococcus epidermidis MTCC 435 assessed as inhibition of bacterial growth at 50 uM measured after 48 hrs by agar well diffusion method; assay type: functional; settings: read-out: IZ
[4] = tested on: Staphylococcus aureus; experiment: Antibacterial activity against clinically isolated Methicillin-resistant Staphylococcus aureus assessed as inhibition of bacterial growth at 50 uM measured after 48 hrs by agar well diffusion method; assay type: functional; settings: read-out: IZ
[5] = tested on: Staphylococcus aureus; experiment: Antibacterial activity against Methicillin-resistant Staphylococcus aureus ATCC 33591 assessed as inhibition of bacterial growth at 50 uM measured after 48 hrs by agar well diffusion method; assay type: functional; settings: read-out: IZ
How it was run: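 Agar well diffusion on Mueller Hinton agar seeded with bacteria at 0.5 McFarland. […] Incubated 48 h at 37 °C aerobically; zone of inhibition diameter (mm) measured. Triplicate.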

[6] = tested on: Enterococcus faecalis; experiment: Antibacterial activity against Enterococcus faecalis MTCC 439 assessed as inhibition of bacterial growth at 50 uM measured after 48 hrs by agar well diffusion method; assay type: functional; settings: read-out: IZ
[7] = tested on: Enterococcus faecalis; experiment: Antibacterial activity against clinically isolated Enterococcus faecalis RBRJ015 assessed as inhibition of bacterial growth at 50 uM measured after 48 hrs by agar well diffusion method; assay type: functional; settings: read-out: IZ
[8] = tested on: Klebsiella pneumoniae; experiment: Antibacterial activity against Klebsiella pneumoniae MTCC 109 assessed as inhibition of bacterial growth at 50 uM measured after 48 hrs by agar well diffusion method; assay type: functional; settings: read-out: IZ
[9] = tested on: Klebsiella pneumoniae; experiment: Antibacterial activity against clinically isolated Klebsiella pneumoniae RBRJ019 assessed as inhibition of bacterial growth at 50 uM measured after 48 hrs by agar well diffusion method; assay type: functional; settings: read-out: IZ
[10] = tested on: Klebsiella pneumoniae; experiment: Antibacterial activity against clinically isolated Klebsiella pneumoniae RBRJ024 assessed as inhibition of bacterial growth at 50 uM measured after 48 hrs by agar well diffusion method; assay type: functional; settings: read-out: IZ
[11] = tested on: Escherichia coli; experiment: Antibacterial activity against Escherichia coli MTCC 119 assessed as inhibition of bacterial growth at 50 uM measured after 48 hrs by agar well diffusion method; assay type: functional; settings: read-out: IZ
[12] = tested on: Escherichia coli; experiment: Antibacterial activity against clinically isolated Escherichia coli RBRJ005 assessed as inhibition of bacterial growth at 50 uM measured after 48 hrs by agar well diffusion method; assay type: functional; settings: read-out: IZ
[13] = tested on: Escherichia coli; experiment: Antibacterial activity against clinically isolated Escherichia coli RBRJ013 assessed as inhibition of bacterial growth at 50 uM measured after 48 hrs by agar well diffusion method; assay type: functional; settings: read-out: IZ
[14] = tested on: Enterobacter cloacae; experiment: Antibacterial activity against clinically isolated Enterobacter cloacae RBRJ017 assessed as inhibition of bacterial growth at 50 uM measured after 48 hrs by agar well diffusion method; assay type: functional; settings: read-out: IZ
[15] = tested on: Acinetobacter baumannii; experiment: Antibacterial activity against clinically isolated Acinetobacter baumannii RBRJ027 assessed as inhibition of bacterial growth at 50 uM measured after 48 hrs by agar well diffusion method; assay type: functional; settings: read-out: IZ
[16] = tested on: Pseudomonas aeruginosa; experiment: Antibacterial activity against Pseudomonas aeruginosa MTCC 424 assessed as inhibition of bacterial growth at 50 uM measured after 48 hrs by agar well diffusion method; assay type: functional; settings: read-out: IZ
[17] = tested on: Staphylococcus aureus; experiment: Antibacterial activity against Staphylococcus aureus MTCC 740 assessed as inhibition of bacterial growth measured after 48 hrs by broth microdilution method; assay type: functional
[18] = tested on: Staphylococcus aureus; experiment: Antibacterial activity against clinically isolated Staphylococcus aureus RBRJ010 assessed as inhibition of bacterial growth measured after 48 hrs by broth microdilution method; assay type: functional
[19] = tested on: Staphylococcus epidermidis; experiment: Antibacterial activity against Staphylococcus epidermidis MTCC 435 assessed as inhibition of bacterial growth measured after 48 hrs by broth microdilution method; assay type: functional
[20] = tested on: Staphylococcus aureus; experiment: Antibacterial activity against clinically isolated Methicillin-resistant Staphylococcus aureus assessed as inhibition of bacterial growth measured after 48 hrs by broth microdilution method; assay type: functional
[21] = tested on: Staphylococcus aureus; experiment: Antibacterial activity against Methicillin-resistant Staphylococcus aureus ATCC 33591 assessed as inhibition of bacterial growth measured after 48 hrs by broth microdilution method; assay type: functional
[22] = tested on: Staphylococcus aureus; experiment: Bactericidal activity against Staphylococcus aureus MTCC 740 assessed as inhibition of bacterial growth measured after 48 hrs by agar plate method; assay type: functional
How it was run: (§1)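 MBC: aliquots from microdilution wells without colour change subcultured on drug-free Mueller Hinton agar, 48 h at 37 °C aerobically. MBC is the lowest concentration with no visible growth. Triplicate.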

[23] = tested on: Staphylococcus aureus; experiment: Bactericidal activity against clinically isolated Staphylococcus aureus RBRJ010 assessed as inhibition of bacterial growth measured after 48 hrs by agar plate method; assay type: functional
How it was run: (§2)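 MBC: 10 μL from wells showing no INT colour change after broth microdilution subcultured on drug-free Mueller Hinton agar, 48 h at 37 °C aerobically; lowest concentration with no visible growth taken as MBC (μM). Triplicate.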

[24] = tested on: Staphylococcus epidermidis; experiment: Bactericidal activity against Staphylococcus epidermidis MTCC 435 assessed as inhibition of bacterial growth measured after 48 hrs by agar plate method; assay type: functional; how it was run: as §2
[25] = tested on: Staphylococcus aureus; experiment: Bactericidal activity against clinically isolated Methicillin-resistant Staphylococcus aureus assessed as inhibition of bacterial growth measured after 48 hrs by agar plate method; assay type: functional
[26] = tested on: Staphylococcus aureus; experiment: Bactericidal activity against Methicillin-resistant Staphylococcus aureus ATCC 33591 assessed as inhibition of bacterial growth measured after 48 hrs by agar plate method; assay type: functional; how it was run: as §1
[27] = Cytotoxicity against mouse L929 cells assessed as reduction in cell viability measured after 72 hrs by MTT assay; assay type: toxicity, cell-based
How it was run: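 L929 cells (ATCC) grown in DMEM with 10% FBS and penicillin/streptomycin at 37 °C, 5% CO2; seeded at 5 × 10^3 cells per well and exposed to serial dilutions for 72 h, paclitaxel as positive control. MTT (5 mg mL−1), formazan dissolved in DMSO, absorbance at 490 nm; viability relative to control after blank subtraction; IC50 in μM.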

[28] = Selectivity index, ratio of IC50 for cytotoxicity against mouse L929 cells to MIC for antibacterial activity against clinically isolated Methicillin-resistant Staphylococcus aureus; assay type: toxicity, cell-based; settings: read-out: Selectivity Index
[29] = tested on: Klebsiella pneumoniae; settings: RBRJ019, dose 50.0 µM, time 48.0 hrs
[30] = tested on: Klebsiella pneumoniae; settings: RBRJ024, dose 50.0 µM, time 48.0 hrs

Q: Which zone of inhibition at 50 µM [1] does the source give for Cc1ccc(C(C)C)c(OCc2cn(CCCN3C(=O)C(=O)c4cc(C)ccc43)nn2)c1 here?
A: 26.1 mm

Q: And the zone of inhibition at 50 µM [2]?
A: 24.6 mm

Q: And the zone of inhibition at 50 µM [3]?
A: 22.2 mm

Q: And the zone of inhibition at 50 µM [4]?
A: 26.7 mm

Q: And the zone of inhibition at 50 µM [5]?
A: 24.1 mm

Q: And the zone of inhibition at 50 µM [6]?
A: 13.3 mm

Q: And the zone of inhibition at 50 µM [7]?
A: 13.4 mm

Q: And the zone of inhibition at 50 µM [8]?
A: 19.2 mm

Q: What about the zone of inhibition at 50 µM [9] of the same compound?
A: 18.5 mm

Q: What about the zone of inhibition at 50 µM [10] of the same compound?
A: 17.2 mm

Q: What about the zone of inhibition at 50 µM [11] of the same compound?
A: 16.5 mm

Q: What about the zone of inhibition at 50 µM [12] of the same compound?
A: 18.2 mm

Q: What about the zone of inhibition at 50 µM [13] of the same compound?
A: 17.6 mm

Q: What about the zone of inhibition at 50 µM [14] of the same compound?
A: 15.4 mm

Q: And the zone of inhibition at 50 µM [15]?
A: 13.1 mm

Q: What about the zone of inhibition at 50 µM [16] of the same compound?
A: 19.5 mm

Q: And the MIC [17]?
A: 3.9 µM (≈ 1.69 µg/mL)

Q: And the MIC [18]?
A: 7.8 µM (≈ 3.37 µg/mL)

Q: And the MIC [19]?
A: 15.6 µM (≈ 6.75 µg/mL)

Q: What about the MIC [20] of the same compound?
A: 3.9 µM (≈ 1.69 µg/mL)

Q: What about the MIC [21] of the same compound?
A: 3.9 µM (≈ 1.69 µg/mL)

Q: And the MBC [22]?
A: 7.8 µM (≈ 3.37 µg/mL)

Q: What about the MBC [23] of the same compound?
A: 15.6 µM (≈ 6.75 µg/mL)

Q: What about the MBC [24] of the same compound?
A: 31.2 µM (≈ 13.5 µg/mL)

Q: What about the MBC [25] of the same compound?
A: 7.8 µM (≈ 3.37 µg/mL)

Q: And the MBC [26]?
A: 7.8 µM (≈ 3.37 µg/mL)

Q: And the IC50 at 72 h [27]?
A: 125 µM

Q: What about the selectivity ratio [28] of the same compound?
A: 32

Q: For O=C(O)c1cn(C2CC2)c2cc(N3CCNCC3)c(F)cc2c1=O [CIPROFLOXACIN], which zone of inhibition at 50 µM [3] is on record?
A: 17.4 mm

Q: And the zone of inhibition at 50 µM [5]?
A: 24.5 mm

Q: And the zone of inhibition at 50 µM [6]?
A: 15.9 mm

Q: And the zone of inhibition at 50 µM [8]?
A: 14.5 mm

Q: And the zone of inhibition at 50 µM [11]?
A: 11.2 mm

Q: And the zone of inhibition at 50 µM [16]?
A: 24.2 mm

Q: And the MIC [21]?
A: 1.9 µM (≈ 0.63 µg/mL)

Q: And the MBC [26]?
A: 3.9 µM (≈ 1.29 µg/mL)

Q: What about the IZ [29] of the same compound?
A: inactive

Q: What about the IZ [30] of the same compound?
A: inactive
